Data taken from ChEMBL document CHEMBL1129387, “Synthesis and biological activity of 1 alpha, 25-dihydroxy-18-norvitamin D3 and 1 alpha, 25-dihydroxy-18,19-dinorvitamin D3” (1996).
Several values for one entry are separate records, joined by “and”; a condition that tells them apart may be missing. Equal entries are not always repeated.

Tests used:
Rattus norvegicus [1] = species: Rattus norvegicus; test: Support of Serum Calcium Transport mobilization response of Vitamin D-Deficient Rats on a low-calcium diet(amount 260 pmol); type: functional, organism-based
Summary of the method: (§1)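 Weanling male rats deficient in vitamin D, held on a low-calcium (0.02% Ca) diet, dosed intraperitoneally each day for 7 days in 0.1 mL of 95:5 propylene glycol/ethanol, with vehicle controls. Serum calcium was measured by automatic titrator 24 h after the last dose as the index of bone calcium mobilization. At least 5 rats/group; mean ± SEM; Student's t-test.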

Rattus norvegicus [2] = species: Rattus norvegicus; test: Support of Serum Calcium Transport mobilization response of Vitamin D-Deficient Rats on a low-calcium diet(amount 1000 pmol); type: functional, organism-based; summary of the method: as §1
Rattus norvegicus [3] = species: Rattus norvegicus; test: Support of Intestinal Calcium Transport mobilization response of Vitamin D-Deficient Rats on a low-calcium diet(amount 130 pmol); type: functional
Summary of the method: (§2)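 Vitamin D-deficient weanling male rats kept on a 0.02% Ca diet. Compound given intraperitoneally daily for 7 days in 0.1 mL of 95:5 propylene glycol/ethanol; controls got vehicle. Killed 24 h after the last dose. Intestinal Ca transport by everted sac (proximal 10 cm), reported as S/M ratio. At least 5 rats/group; mean ± SEM; Student's t-test.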

Rattus norvegicus [4] = species: Rattus norvegicus; test: Support of Serum Calcium Transport mobilization response of Vitamin D-Deficient Rats on a low-calcium diet(amount 500 pmol); type: functional, organism-based; summary of the method: as §1
Rattus norvegicus [5] = species: Rattus norvegicus; test: Support of Intestinal Calcium Transport mobilization response of Vitamin D-Deficient Rats on a low-calcium diet(amount 1000 pmol); type: functional; summary of the method: as §2
Rattus norvegicus [6] = species: Rattus norvegicus; test: Support of Serum Calcium Transport mobilization response of Vitamin D-Deficient Rats on a low-calcium diet(amount 130 pmol); type: functional, organism-based; summary of the method: as §1
Rattus norvegicus [7] = species: Rattus norvegicus; test: Support of Intestinal Calcium Transport mobilization response of Vitamin D-Deficient Rats on a low-calcium diet(amount 260 pmol); type: functional; summary of the method: as §2
Rattus norvegicus [8] = species: Rattus norvegicus; test: Support of Intestinal Calcium Transport mobilization response of Vitamin D-Deficient Rats on a low-calcium diet(amount 500 pmol); type: functional; summary of the method: as §2
Rattus norvegicus [9] = species: Rattus norvegicus; test: Intestinal Calcium Transport mobilization response of Vitamin D-Deficient Rats on a low-calcium diet(amount 500 pmol); type: functional; summary of the method: as §2
Rattus norvegicus [10] = test: Intestinal Calcium Transport mobilization response of Vitamin D-Deficient Rats to a single Intravenous Injection of D3 (amount 260 pmol); type: functional
Summary of the method: (§3)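 Vitamin D-deficient weanling male rats, 3 weeks on a 0.47% Ca diet then 1 week on 0.02% Ca. A single intravenous dose was given in 0.1 mL of 95:5 propylene glycol/ethanol, with vehicle controls. After 24 h, the proximal 10 cm of intestine was taken for everted-sac calcium transport, expressed as serosal:mucosal (S/M) Ca ratio. At least 5 rats/group; mean ± SEM.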

Rattus norvegicus [11] = test: Bone Calcium mobilization response of Vitamin D-Deficient Rats to a single Intravenous Injection of (amount 260 pmol); type: functional, organism-based
Summary of the method: (§4)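 Vitamin D-deficient weanling male rats, 3 weeks on a 0.47% Ca diet then 1 week on 0.02% Ca. A single intravenous dose was given in 0.1 mL of 95:5 propylene glycol/ethanol, with vehicle controls. Serum calcium was measured by automatic titrator 24 h after dosing. The rise in serum Ca on the low-Ca diet is taken as bone calcium mobilization. At least 5 rats/group; mean ± SEM.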

Rattus norvegicus [12] = species: Rattus norvegicus; test: Serum Calcium Transport mobilization response of Vitamin D-Deficient Rats on a low-calcium diet(amount 500 pmol); type: functional, organism-based; summary of the method: as §1
Rattus norvegicus [13] = test: Bone Calcium mobilization response of Vitamin D-Deficient Rats to a single Intravenous Injection (amount 260 pmol); type: functional, organism-based; summary of the method: as §4
Rattus norvegicus [14] = species: Rattus norvegicus; test: Support of Intestinal Calcium Transport mobilization response of Vitamin D-Deficient Rats on a low-calcium diet(amount 1300 pmol); type: functional; summary of the method: as §2
Rattus norvegicus [15] = species: Rattus norvegicus; test: Support of Intestinal Calcium Transport mobilization response of Vitamin D-Deficient Rats on a low-calcium diet(amount 650 pmol); type: functional; summary of the method: as §2
Rattus norvegicus [16] = species: Rattus norvegicus; test: Support of Serum Calcium Transport mobilization response of Vitamin D-Deficient Rats on a low-calcium diet(amount 1300 pmol); type: functional, organism-based; summary of the method: as §1
Rattus norvegicus [17] = test: Intestinal Calcium Transport mobilization response of Vitamin D-Deficient Rats to a single Intravenous Injection amount 260 pmol); type: functional; summary of the method: as §3
Rattus norvegicus [18] = species: Rattus norvegicus; test: Support of Serum Calcium Transport mobilization response of Vitamin D-Deficient Rats on a low-calcium diet(amount 650 pmol); type: functional, organism-based; summary of the method: as §1

| Compound | Serum Ca2+ (Rattus norvegicus [1]) | Serum Ca2+ (Rattus norvegicus [2]) | Ca2+ transport (Rattus norvegicus [3]) | Serum Ca2+ (Rattus norvegicus [4]) | Ca2+ transport (Rattus norvegicus [5]) | Serum Ca2+ (Rattus norvegicus [6]) | Ca2+ transport (Rattus norvegicus [7]) | Ca2+ transport (Rattus norvegicus [8]) | Ca2+ transport (Rattus norvegicus [9]) | Ca2+ transport (Rattus norvegicus [10]) | Serum Ca2+ (Rattus norvegicus [11]) | Serum Ca2+ (Rattus norvegicus [12]) | Serum Ca2+ (Rattus norvegicus [13]) | Ca2+ transport (Rattus norvegicus [14]) | Ca2+ transport (Rattus norvegicus [15]) | Serum Ca2+ (Rattus norvegicus [16]) | Ca2+ transport (Rattus norvegicus [17]) | Serum Ca2+ (Rattus norvegicus [18]) |
| --- | --- | --- | --- | --- | --- | --- | --- | --- | --- | --- | --- | --- | --- | --- | --- | --- | --- | --- |
| C[C@H](CCCC(C)(C)O)C1CC[C@H]2/C(=C/C=C3C[C@@H](O)C[C@H](O)C3)CCC[C@H]12 (some centres undefined) | 4.9 | 5.5 | 3.7 | 5.6 | 6.9 | 4.8 | 4.8 | 6.2 | – | – | – | – | – | – | – | – | – | – |
| C=C1/C(=C\C=C2/CCC[C@]3(C)[C@@H]([C@H](C)CCCC(C)(C)O)CC[C@@H]23)C[C@@H](O)C[C@@H]1O [CALCITRIOL] | 5.4 and 7.1 | – | 6.8 | – | – | 5.8 | 7.6 | – | 5.7 | 5 | 4.8 | 5.5 | – | – | – | – | – | – |
| C=C1/C(=C\C=C2/CCC[C@@H]3C([C@H](C)CCCC(C)(C)O)CC[C@@H]23)C[C@@H](O)C[C@@H]1O (some centres undefined) | – | – | – | – | – | – | – | – | 4.1 | – | – | 5.1 | 4.4 | 5.5 | 5.4 | 5.6 | 3.9 | 5.2 |
